Data from ChEMBL document CHEMBL4715728, “New bifunctional antioxidant/σ1 agonist ligands: Preliminary chemico-physical and biological evaluation” (Bioorg Med Chem, 2016).

Legend:
[1] = Stability of compound in fasted state stimulated intestinal fluid at pH 1.3 assessed as rate of compound hydrolysis in presence of 40 mg/ml pepsin by HPLC-UV assay; type: ADME; settings: isolated protein
Outline: (§1)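 HCl buffer with pepsin or phosphate buffer with pancreatin (10 or 40 mg/ml), preincubated at 37 °C. Drug stock (50 µM in ethanol/fasted state intestinal fluid 1:9) added and shaken at 37 °C, 650 rpm. Samples quenched with ice-cold acetonitrile containing 0.5% formic acid, centrifuged at 2 °C, and the supernatant assayed by HPLC-UV. Three experiments.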

[2] = Antioxidant activity in Sprague-Dawley rat Cerebral cortex neuron assessed as total antioxidant capacity by measuring trolox equivalents at 25 uM after 24 hrs; type: functional
Outline: (§2)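 Primary cerebral cortex neurons from rat fetuses, grown on poly-D-lysine in neurobasal medium with fetal calf serum (5% CO2, 37 °C), tested after 8 days in culture. Compounds in DMSO (0.5%) or sterile water were added and incubated 24 h at 37 °C. Cells were washed in ice-cold PBS and homogenized in 0.9% saline. Intracellular TAC (Trolox equiv.) and TOS (H2O2 equiv.) were read by kit. Ascorbic acid 10 µM (TAC) and H2O2 25 µM (TOS) served as positive controls. Four independent experiments.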

[3] = Cytotoxicity against Sprague-Dawley rat Cerebral cortex neuron assessed as LDH activity at 0.1 uM incubated for 24 hrs by LDH assay (reference value: […]); type: tissue-based
Outline: (§3)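 Primary fetal rat cortical neurons, matured 8 days on poly-D-lysine, exposed 24 h at 37 °C to compound (0.1–100 µM; DMSO 0.5% or water vehicle). LDH released into 100 µl culture medium was measured by kit as the rate of NAD+ reduction (absorbance increase at 490 nm). Positive control was mitomycin C. Four independent experiments.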

[4] = Stability of compound in non-enzymatic stimulated-gastric fluid at pH 1.3 assessed as half life by HPLC-UV assay; type: physicochemical; settings: non-enzymatic simulated gastric fluid
Outline: (§4)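 Chemical hydrolysis in 0.02 M HCl buffer pH 1.3 (non-enzymatic simulated gastric fluid) or 0.02 M phosphate buffer pH 7.4, each containing 20% acetonitrile, at 37 °C. Started by adding the 10^-4 M acetonitrile stock. Samples taken over time and analyzed by HPLC-UV at 220 nm. Rate constants are means of triplicates.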

[5] = Stability of compound in phosphate buffer at pH 7.4 assessed as compound half life by HPLC-UV assay; type: physicochemical; outline: as §4
[6] = Stability of compound in fasted state stimulated intestinal fluid at pH 7.4 assessed as half life in presence of 10 mg/ml pancreatin by HPLC-UV assay; type: ADME; settings: for half-life: fasted state simulated intestinal fluid with pancreatin; outline: as §1
[7] = Stability of compound in rat plasma assessed as half life by HPLC-UV assay; type: ADME, cell-free
Outline: (§5)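 Citrated human or rat plasma diluted to 80% with 0.02 M phosphate buffer pH 7.4, 37 °C with shaking. Compound added from a 1 mg/ml acetonitrile stock. Aliquots deproteinized with 0.01 M HCl in methanol, centrifuged, and analyzed by HPLC-UV (C8 column, KH2PO4/methanol pH 2.5, 220 nm). Remaining intact compound plotted against time. Three experiments.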

[8] = Cytotoxicity against Sprague-Dawley rat Cerebral cortex neuron assessed as cell viability at 0.1 uM incubated for 24 hrs by MTT assay relative to control; type: tissue-based; settings: cerebral cortex neurons, read-out: Activity
Outline: (§6)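 Primary fetal rat cortical neurons, matured 8 days, treated 24 h at 37 °C with compound (0.1–100 µM; 0.5% DMSO or water vehicle). MTT 0.7 mg/ml was then added for 30 min at 37 °C, and formazan was extracted with isopropanol/formic acid (95:5) and read at 560 nm. Untreated control was set as 100% viability. Four independent experiments.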

[9] = Stability of compound in phosphate buffer at pH 7.4 assessed as rate of compound hydrolysis by HPLC-UV assay; type: physicochemical; outline: as §4
[10] = Stability of compound in fasted state stimulated intestinal fluid at pH 7.4 assessed as half life in presence of 40 mg/ml pancreatin by HPLC-UV assay; type: ADME; settings: for half-life: fasted state simulated intestinal fluid with pancreatin; outline: as §1
[11] = Cytotoxicity against Sprague-Dawley rat Cerebral cortex neuron assessed as cell viability at 1 uM incubated for 24 hrs by MTT assay relative to control; type: tissue-based; settings: cerebral cortex neurons, read-out: Activity; outline: as §6
[12] = Antioxidant activity in Sprague-Dawley rat Cerebral cortex neuron assessed as total antioxidant capacity by measuring trolox equivalents at 50 uM after 24 hrs; type: functional; outline: as §2
[13] = Cytotoxicity against Sprague-Dawley rat Cerebral cortex neuron assessed as LDH activity at 100 uM incubated for 24 hrs by LDH assay (reference value: […]); type: tissue-based; outline: as §3
[14] = Cytotoxicity against Sprague-Dawley rat Cerebral cortex neuron assessed as cell viability at 25 uM incubated for 24 hrs by MTT assay relative to control; type: tissue-based; settings: cerebral cortex neurons, read-out: Activity; outline: as §6
[15] = Antioxidant activity in Sprague-Dawley rat Cerebral cortex neuron assessed as total antioxidant capacity by measuring trolox equivalents at 100 uM after 24 hrs; type: functional; outline: as §2
[16] = Antioxidant activity in Sprague-Dawley rat Cerebral cortex neuron assessed as total antioxidant capacity by measuring trolox equivalents at 1 uM after 24 hrs; type: functional; outline: as §2
[17] = Cytotoxicity against Sprague-Dawley rat Cerebral cortex neuron assessed as LDH activity at 50 uM incubated for 24 hrs by LDH assay (reference value: […]); type: tissue-based; outline: as §3
[18] = Antioxidant activity in Sprague-Dawley rat Cerebral cortex neuron assessed as total oxidative stress level by measuring H2O2 equivalents at 0.1 uM after 24 hrs (reference value: 2.3 +/- 0.3 umol/L); type: functional; outline: as §2
[19] = Stability of compound in fasted state stimulated intestinal fluid at pH 1.3 assessed as half life in presence of 10 mg/ml pepsin by HPLC-UV assay; type: ADME; settings: fasted state simulated intestinal fluid with pepsin; outline: as §1
[20] = Antioxidant activity in Sprague-Dawley rat Cerebral cortex neuron assessed as total antioxidant capacity by measuring trolox equivalents at 10 uM after 24 hrs; type: functional; outline: as §2
[21] = Cytotoxicity against Sprague-Dawley rat Cerebral cortex neuron assessed as LDH activity at 10 uM incubated for 24 hrs by LDH assay; type: tissue-based; outline: as §3
[22] = Cytotoxicity against Sprague-Dawley rat Cerebral cortex neuron assessed as cell viability at 10 uM incubated for 24 hrs by MTT assay relative to control; type: tissue-based; settings: cerebral cortex neurons, read-out: Activity; outline: as §6
[23] = Stability of compound in human plasma assessed as rate of compound hydrolysis by HPLC-UV assay; type: ADME, cell-free; outline: as §5
[24] = Stability of compound in fasted state stimulated intestinal fluid at pH 1.3 assessed as half life in presence of 40 mg/ml pepsin by HPLC-UV assay; type: ADME; settings: fasted state simulated intestinal fluid with pepsin; outline: as §1
[25] = Cytotoxicity against Sprague-Dawley rat Cerebral cortex neuron assessed as cell viability at 100 uM incubated for 24 hrs by MTT assay relative to control; type: tissue-based; settings: cerebral cortex neurons, read-out: Activity; outline: as §6
[26] = Antioxidant activity in Sprague-Dawley rat Cerebral cortex neuron assessed as total antioxidant capacity by measuring trolox equivalents at 0.1 uM after 24 hrs; type: functional; outline: as §2
[27] = Stability of compound in non-enzymatic stimulated-gastric fluid at pH 1.3 assessed as rate of compound hydrolysis by HPLC-UV assay; type: physicochemical; settings: simulated gi fluid; outline: as §4
[28] = Cytotoxicity against rat Sprague-Dawley Cerebral cortex neuron assessed as cell viability at 50 uM incubated for 24 hrs by MTT assay relative to control; type: tissue-based; settings: cerebral cortex neurons, read-out: Activity; outline: as §6

Row | SMILES | Drug degradation [1] [h⁻¹] | TAC [2] [mmol/L] | Activity [3] [mU/ml] | half-life [4] [h] | half-life [5] [h] | viability at 24 h, 0.1 µM [8] [%] | Drug degradation [9] [h⁻¹] | viability at 24 h, 1 µM [11] [%] | TAC [12] [mmol/L] | Activity [13] [mU/ml] | viability at 24 h, 25 µM [14] [%] | TAC [15] [mmol/L] | TAC [16] [mmol/L] | Activity [17] [mU/ml] | Activity [18] [µmol/L] | half-life [19] [h] | TAC [20] [mmol/L] | Activity [21] [mU/ml] | viability at 24 h, 10 µM [22] [%] | Drug degradation [23] [h⁻¹] | further results
1 | O=C(CCCCC1CCSS1)OC1CCN(Cc2ccccc2)CC1 (stereo not drawn) | 0.028 | 13.8 | 0.3 | 58.7 | 40.5 | 99.8 | 0.017 | 98.7 | 13.6 | 0.32 | 98.1 | 12.5 | 10.9 | 0.3 | 0.5 | 24.5 | 11.4 | 0.29 | 97.8 | 1.61 | half-life [6]: 0.29 h; t1/2 [7]: Unstable; half-life [10]: 0.09 h; half-life [24]: 23.1 h; viability at 24 h, 100 µM [25]: 97.8%; TAC [26]: 10.8 mmol/L; Drug degradation [27]: 0.012 h⁻¹; viability at 24 h, 50 µM [28]: 97.6%
2 | O=C(CCCCC1CCSS1)N1CCN(Cc2ccccc2)CC1 (stereo not drawn) | 0.01 | 12.9 | 0.3 | 93 | 53.8 | 99.4 | 0.013 | 98.6 | 14.8 | 0.34 | 96.8 | 14.6 | 11.1 | 0.34 | 0.5 | 69 | 12.6 | 0.32 | 97.5 | 0.39 | half-life [6]: 22.2 h; t1/2 [7]: Unstable; half-life [10]: 9.58 h; half-life [24]: 66.2 h; viability at 24 h, 100 µM [25]: 95.4%; TAC [26]: 10.4 mmol/L; Drug degradation [27]: 0.007 h⁻¹; viability at 24 h, 50 µM [28]: 96%
3 | O=C(CCCCC1CCSS1)OC1CCN(Cc2ccc(F)cc2)CC1 (stereo not drawn) | 1.019 | 12.6 | 0.3 | 47 | 38 | 97.5 | 0.019 | 98.3 | 13.5 | 0.32 | 97.1 | 12.4 | 11.2 | 0.32 | 0.4 | 3.77 | 11.1 | 0.29 | 96.9 | 0.856 | t1/2 ([6]; simulated gi fluid): Unstable; half-life [7]: 0.56 h; t1/2 ([10]; simulated gi fluid): Unstable; half-life [24]: 0.68 h; viability at 24 h, 100 µM [25]: 95.6%; TAC [26]: 11 mmol/L; Drug degradation [27]: 0.015 h⁻¹; viability at 24 h, 50 µM [28]: 95.8%
4 | COc1ccc(CN2CCN(C(=O)CCCCC3CCSS3)CC2)cc1 (stereo not drawn) | 0.029 | 11.3 | 0.28 | 240 | 238 | 98.1 | 0.003 | 97.4 | 11 | 0.34 | 95.3 | 10.8 | 11.2 | 0.34 | 0.4 | 112 | 10.9 | 0.3 | 96.1 | 0.13 | half-life [6]: 60.9 h; half-life [7]: 4.13 h; half-life [10]: 41.6 h; half-life [24]: 23.7 h; viability at 24 h, 100 µM [25]: 89.3%; TAC [26]: 10.5 mmol/L; Drug degradation [27]: 0.003 h⁻¹; viability at 24 h, 50 µM [28]: 92.7%
5 | COc1ccc(CN2CCC(OC(=O)CCCCC3CCSS3)CC2)cc1 (stereo not drawn) | 0.031 | 11.4 | 0.28 | 52 | 37 | 99.5 | 0.019 | 98.4 | 10.9 | 0.34 | 96.2 | 10.7 | 11.3 | 0.34 | 0.5 | 39.1 | 11 | 0.34 | 97.1 | 1.14 | half-life [6]: 2.78 h; half-life [7]: 0.46 h; half-life [10]: 2.83 h; half-life [24]: 22.2 h; viability at 24 h, 100 µM [25]: 91.2%; TAC [26]: 10.8 mmol/L; Drug degradation [27]: 0.013 h⁻¹; viability at 24 h, 50 µM [28]: 95%
6 | O=C(CCCCC1CCSS1)N1CCN(Cc2ccc(F)cc2)CC1 (stereo not drawn) | 0.019 | 13.9 | 0.3 | 88 | 81 | 99.3 | 0.009 | 97.5 | 11.4 | 0.34 | 96 | 11.1 | 11.2 | 0.34 | 0.4 | 107 | 12.6 | 0.34 | 97.2 | 0.165 | half-life [6]: 75.1 h; half-life [7]: 2.92 h; half-life [10]: 32.3 h; half-life [24]: 37.2 h; viability at 24 h, 100 µM [25]: 96.7%; TAC [26]: 10.9 mmol/L; Drug degradation [27]: 0.008 h⁻¹; viability at 24 h, 50 µM [28]: 96.5%
